Measurements taken from article PMC2928052 (Journal of medicinal chemistry, 2010).
“Also recorded” adds a separate entry of the source.

Tests used:
[1] = test system: biotinylated HIV-1 FSS RNA; assay: SPR binding kinetics, RNA immobilized on streptavidin-coated CM5 chip; settings: 1X PBS, 5 mM MgCl2, 0.005 % Tween-20, 1:1 global fit to six sensorgrams
[2] = test system: HIV-1 FSS with single mutation in the loop region (entry 7); assay: Fluorescence titration, Table 1 entry 7; type: binding; settings: entry 7, single mutation in the loop region
[3] = target: unrelated RNA hairpin (entry 10); settings: Table 1 entry 10; compound immobilized on chip; previously reported; cited from earlier work
[4] = test system: HIV-1 FSS with multiple mutations in the loop region (entry 8); assay: Fluorescence titration, Table 1 entry 8; type: binding; settings: entry 8, multiple mutations in the loop region
[5] = target: DNA homolog of the HIV-1 FSS (entry 9); assay: Fluorescence titration, Table 1 entry 9; type: binding
Summary of the method: (§1)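 5′-Cy3-labelled oligonucleotide (400 or 500 nM) in 1X PBS pH 7.2 was heated to 65 °C for 4 min, MgCl2 was added, and the sample was cooled slowly to RT. Test compound was titrated in (100 nM–10 μM), with ≥10 min equilibration per addition. Excitation was 550 nm and emission was read at 564.1 nm. Dilution-corrected ΔFU was fit to a 1-site ligand-depletion model, with ≥2 titrations.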

[6] = target: unrelated RNA hairpin (entry 10); assay: Fluorescence titration, Table 1 entry 10; type: binding
Summary of the method: as §1

[7] = target: unrelated RNA hairpin (entry 11); assay: Fluorescence titration, Table 1 entry 11; type: binding
Summary of the method: as §1

[8] = target: HIV-1 FSS RNA (upper stem-loop of the HIV-1 frameshift-stimulating RNA); assay: Fluorescence titration of compound into 5′-Cy3-labeled RNA; type: binding, HIV-1 (group M subtype D); settings: Table 2, average ± standard deviation of 3 replicate titrations

Molecule	Association rate (kon) [1]	Dissociation rate (koff) [1]	reduction in the binding relative to HIV-1 FSS [2] [fold]	Binding constant (KD), SPR [3]	reduction in the binding relative to HIV-1 FSS [4] [fold]	Binding constant (KD), Solution [5]	Binding constant (KD), Solution [6]	Binding constant (KD), Solution [7]	KD [8]
NC[C@@H]1O[C@H](O[C@H]2[C@@H](O)[C@H](O[C@@H]3[C@@H](O)[C@H](N)C[C@H](N)[C@H]3O[C@H]3O[C@H](CN)[C@@H](O)[C@H](O)[C@H]3N)O[C@@H]2CO)[C@H](N)[C@@H](O)[C@@H]1O [Neomycin, neomycin, reference compound]	too rapid to determine accurately	too rapid to determine accurately							
(Cys-Pro-Phe)2 (disulfide) [Compound 1]	1790 M⁻¹ s⁻¹	0.0141 s⁻¹	2	No binding	4	No saturable binding	No saturable binding	No saturable binding	
(Cys-Pro-Phe)2 (disulfide) [Compound 5]									completely ablated binding; also recorded: No Binding
